In the array DNA melting data of Ke et al. (doi:10.1101/2024.01.08.574731) one finds Tm and folding enthalpy data, which are given here for 37 sequences.

The nature of data set [1]: melting temperature; fluorescence melt of hairpins on a sequencing array, two-state fit, raised by 9.35 °C to match UV melts. The conditions noted are these: sodium 0.088 M. In short, it runs like this: (§1)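 Two-state fits, bootstrapped, provided melting temperature and folding enthalpy from Cy3 fluorescence normalised to pre-quench Cy3 and to control constructs. Library hairpins with annealed Cy3 and quencher oligos were imaged on a sequenced MiSeq flow cell in 50 mM Na-HEPES pH 8.0, 25 mM NaCl, at 2.5 °C intervals up to 60 °C. Four replicates were combined with inverse-variance weighting. A 9.35 °C upward shift was applied to fitted temperatures to match UV melts.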

Data set [2] can be described thus: folding enthalpy; higher = less favourable; fluorescence melt of hairpins on a sequencing array, two-state fit. The settings on record: sodium 0.088 M. The essentials: as §1

Consider GATGGCCGAAAGGCGATC (((.(((....))).))), for which the Tm in data set [1] is 52.8 °C. For the same sequence, the folding enthalpy in data set [2] is -23.9 kcal/mol.
For GCCTCGCGAAAGCGCGGC (((.(((....))).))) the same measures were 61.3 °C and -40.8 kcal/mol.
With GTAATCGAAAGATACTAC ((((((....)))..))), the Tm in data set [1] turned out to be 31.4 °C. In addition, the folding enthalpy in data set [2] is -18.4 kcal/mol.
With GATCCCGAAAGGGTATC ((((((....))).))), the Tm in data set [1] stood at 45.5 °C. Moreover, in data set [2], the folding enthalpy was -15.8 kcal/mol.
For GCATGGCGAAAGCCCCGC ((..(((....)))..)) the same measures were 29.6 °C and -12.4 kcal/mol.
In the case of GTTTATCGAAAGATCAAC (((.(((....))).))), the Tm in data set [1] was found to be 34.6 °C. Further, the folding enthalpy in data set [2] was -22.1 kcal/mol.
For GCATTGCGAAAGCGACGC ((.(.((....)).).)) the same measures were 49.3 °C and -16.6 kcal/mol.
The like results for GCCAGGCGAAAGCCGAGC ((..(((....)))..)) were, in that order, 52.2 °C and -13.3 kcal/mol.
For GATGCCGAAAGGCGGATC ((((((....)))..))) the same measures were 40.5 °C and -10.5 kcal/mol.
As for GCTTCGCGAAAGCGCGGC ((..(((....)))..)), the Tm in data set [1] was 39.6 °C. For the same sequence, the folding enthalpy in data set [2] is -18.8 kcal/mol.
For GTGCAAGGAAACTTGCGC (.(((((....))))).) the same measures were 59.1 °C and -27.6 kcal/mol.
GCATTGCGAAAGCTTTGC (((..((....))..))): the Tm in data set [1] came out at 49.1 °C. Also, the folding enthalpy in data set [2] was -21.4 kcal/mol.
The like results for GCGGGATGCCGC ((((....)))) were, in that order, 55.8 °C and -22.6 kcal/mol.
For GACGAGCGAAAGCTGTC (((.(((....)))))) the same measures were 53 °C and -32.3 kcal/mol.
For GTGATCGGAAACGGTTAC ((.(.((....)).).)), the Tm in data set [1] worked out at 31.9 °C. Moreover, the folding enthalpy in data set [2] is -29.9 kcal/mol.
The like results for GTACAGAAATGTAC (((((....))))) were, in that order, 40.4 °C and -20.2 kcal/mol.
GGTAGCGAAAGCTTTACC ((((((....)))..))): the Tm in data set [1] was determined as 34.4 °C. In addition, the folding enthalpy in data set [2] is -15.7 kcal/mol.
For GAGGCCGAAAGGCCCCTC ((((((....)))..))) the same measures were 49.7 °C and -9.61 kcal/mol.
In the case of GTCGTGGGAAACCATGAC (((.(((....))).))), in data set [1], the Tm worked out at 52.5 °C. Besides, in data set [2], the folding enthalpy is -45.9 kcal/mol.
For GTATCTCGAAAGAGCTAC (((.(((....))).))) the same measures were 36 °C and -21.8 kcal/mol.
Take GCACCCGAAAGGGAGTGC ((((((....)))..))): the Tm in data set [1] was found to be 54 °C. In addition, the folding enthalpy in data set [2] is -38.3 kcal/mol.
For GGTCTCGAAAGAGGAACC ((((((....)))..))) the same measures were 35.1 °C and -16.9 kcal/mol.
For GCGGAGGGAAACCCCCGC ((((.((....)).)))) the same measures were 57.6 °C and -38.9 kcal/mol.
For the sequence GACGACGGAAACGTCGCC (.(((((....))))).), the Tm in data set [1] was 53.1 °C. In addition, the folding enthalpy in data set [2] was -12.2 kcal/mol.
The like results for GTAAGCGAAAGCTATAC ((((((....))).))) were, in that order, 33.8 °C and -14.9 kcal/mol.
For GATCTGATACCAGATC ((((((....)))))) the same measures were 47.1 °C and -40.8 kcal/mol.
Take GGGCTACGAAAGTACCC (((.(((....)))))): the Tm in data set [1] was 49.6 °C. Besides, in data set [2], the folding enthalpy was -34.9 kcal/mol.
Consider GATCGTAAGCACGATC ((((((....)))))), for which, in data set [1], the Tm worked out at 53.9 °C. In data set [2], the folding enthalpy is -36.4 kcal/mol.
For GTAAGCGCGAAAGCGTAC (((..(((....)))))) the same measures were 28.8 °C and -9.28 kcal/mol.
Turning to GAGACAGGAAACTGCCTC (((.(((....))).))), the Tm in data set [1] was 42.3 °C. Moreover, the folding enthalpy in data set [2] was -39.7 kcal/mol.
The like results for GATCCAGGGCTGGATC ((((((....)))))) were, in that order, 52.4 °C and -38.3 kcal/mol.
The like results for GATCCACGATGGATC ((((((...)))))) were, in that order, 48.6 °C and -27 kcal/mol.
The like results for GGAGTTGCGAAAGCATCC (((..(((....)))))) were, in that order, 32.5 °C and -12.7 kcal/mol.
With CGGCCACGGAAACGTCCG (((..(((....)))))), the Tm in data set [1] amounted to 33.6 °C. Moreover, the folding enthalpy in data set [2] is -10.4 kcal/mol.
The like results for GGGATGGGAAACCGTCTC (.((.((....)).)).) were, in that order, 36.6 °C and -26.1 kcal/mol.
Turning to GAGATCGGAAACGGTCTC ((((.((....)).)))), in data set [1], the Tm is 51.3 °C. The folding enthalpy in data set [2] was -44.5 kcal/mol.
The like results for GATCTCGATGGAGATC ((((((....)))))) were, in that order, 52.9 °C and -33.4 kcal/mol.
